We go through 2 compounds from ChEMBL document CHEMBL2424574, “Structure-activity relationships and pharmacophore model of a noncompetitive pyrazoline containing class of GluN2C/GluN2D selective antagonists” (J Med Chem, 2013).

What is called IC50 is the midpoint of a concentration-inhibition curve. For orientation: Ki means a dissociation constant, usually derived from enzyme kinetics or from competition with a known ligand. A lower Ki goes with a stronger hold on the target.

The target of data set [1] is Glutamate receptor ionotropic, NMDA 2B (Rattus norvegicus, UniProt P35439+Q00960). Description: Negative allosteric modulation of recombinant rat GluN2B receptor expressed in Xenopus laevis oocytes by two-electrode voltage clamp method. The class given is cell-based, Oocyte. Summed up: (§1)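 Two-electrode voltage clamp of Xenopus oocytes expressing rat GluN1 with GluN2A, 2B, 2C or 2D. Holding potential −40 mV in recording solution (mM: 90 NaCl, 1 KCl, 0.5 BaCl2, 0.005 EDTA, 10 HEPES, pH 7.4, 23 °C). Compounds diluted from 20 mM DMSO stocks to 0.05–0.1% final DMSO. IC50 from a Hill fit to the averaged composite concentration–response curve, 5–24 oocytes from 2–4 frogs.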

The target of data set [2] is Glutamate receptor ionotropic, NMDA 2A (Rattus norvegicus, UniProt P35439+Q00959). Kind of data set: Negative allosteric modulation of recombinant rat GluN2A receptor expressed in Xenopus laevis oocytes by two-electrode voltage clamp method. Format: cell-based, Oocyte. Summed up: as §1
In data set [3] the target is Ionotropic glutamate receptor NMDA 1/2C (Homo sapiens) (UniProt Q05586+Q14957). Kind of data set: Inhibition of GluN1/GluN2C receptor (unknown origin) expressed in Xenopus laevis oocytes assessed as inhibition of glutamate/glycine-induced current at 3 uM by two-electrode voltage clamp method; values are per cent of control. To be noted: Oocyte.
The target in data set [4] is Glutamate receptor ionotropic, NMDA 2D (Rattus norvegicus, UniProt P35439+Q62645). Description: Negative allosteric modulation of recombinant rat GluN2D receptor expressed in Xenopus laevis oocytes by two-electrode voltage clamp method. The class given is cell-based, Oocyte. The method in brief: as §1
Data set [5] has as its target Gamma-aminobutyric acid receptor subunit rho-1 (Homo sapiens) (UniProt P24046). Kind of data set: Inhibition of human GABA C receptor subunit rho-1 receptor expressed in Xenopus laevis oocytes assessed as inhibition of GABA-induced current at 3 uM by two-electrode voltage clamp method; values are per cent of control. To be noted: Oocyte. On the technique in general: Two-electrode voltage clamp is typically applied to oocytes expressing channels or transporters.

Data set [6] concerns the target Glutamate receptor ionotropic, kainate 2 (Homo sapiens) (UniProt Q13002). Description: Inhibition of GluK2 receptor (unknown origin) expressed in Xenopus laevis oocytes assessed as inhibition of glutamate-induced current at 3 uM by two-electrode voltage clamp method; values are per cent of control. The note with it: Oocyte.
The target of data set [7] is Glutamate receptor 3 (Homo sapiens) (UniProt P42263). Kind of data set: Inhibition of GluA3 receptor (unknown origin) expressed in Xenopus laevis oocytes assessed as inhibition of glutamate-induced current at 3 uM by two-electrode voltage clamp method; values are per cent of control. To be noted: Oocyte.
Data set [8] has as its target Neuronal acetylcholine receptor; alpha4/beta2 (Homo sapiens) (UniProt P17787+P43681). Kind of data set: Inhibition of human nicotinic acetylcholine receptor subunit alpha-4 beta-2 expressed in Xenopus laevis oocytes assessed as inhibition of acetylcholine-induced current at 3 uM by two-electrode voltage clamp method; values are per cent of control. The note with it: Oocyte.

Data set [9] concerns the target Neuronal acetylcholine receptor subunit alpha-7 (Homo sapiens) (UniProt P36544). Kind of data set: Inhibition of human nicotinic acetylcholine receptor subunit alpha-7 expressed in Xenopus laevis oocytes assessed as inhibition of acetylcholine-induced current at 3 uM by two-electrode voltage clamp method; values are per cent of control. The note with it: Oocyte.
Data set [10] has as its system Plasma. Kind of data set: Metabolic stability in mouse plasma after 2 hrs. The class given is ADME, cell-free. Summed up:
(§2)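 Stability followed in human, rat or mouse plasma over a 2-hour time course.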

Data set [11] deals with Ionotropic glutamate receptor NMDA 1/2D (Homo sapiens) (UniProt Q05586+O15399). Description: Inhibition of GluN1/GluN2D receptor (unknown origin) expressed in Xenopus laevis oocytes assessed as inhibition of glutamate/glycine-induced current at 3 uM by two-electrode voltage clamp method; values are per cent of control. The note with it: Oocyte.
The target in data set [12] is Kappa-type opioid receptor (Homo sapiens, UniProt P41145). Kind of data set: Inhibition of kappa-type opioid receptor (unknown origin). The method in brief:
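Radioligand panel screening was run through the NIMH Psychoactive Drug Screening Program with compounds at 5 µM.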

Data set [13] addresses 5-hydroxytryptamine receptor 3A (Homo sapiens) (UniProt P46098). Description: Inhibition of serotonin 5-HT3A receptor (unknown origin) expressed in Xenopus laevis oocytes assessed as inhibition of serotonin-induced current at 3 uM by two-electrode voltage clamp method; values are per cent of control. The note with it: Oocyte.
The target in data set [14] is Neuronal acetylcholine receptor; alpha9/alpha10 (Homo sapiens) (UniProt Q9UGM1+Q9GZZ6). Kind of data set: Inhibition of nicotinic acetylcholine receptor subunit alpha-9 alpha-10 (unknown origin) expressed in Xenopus laevis oocytes assessed as inhibition of acetylcholine-induced current at 3 uM by two-electrode voltage clamp method; values are per cent of control. The note with it: Oocyte.

Data set [15] addresses Neuronal acetylcholine receptor; alpha3/beta4 (Homo sapiens) (UniProt P30926+P32297). Description: Inhibition of human nicotinic acetylcholine receptor subunit alpha-3 beta-4 expressed in Xenopus laevis oocytes assessed as inhibition of acetylcholine-induced current at 3 uM by two-electrode voltage clamp method; values are per cent of control. The note with it: Oocyte.
Data set [16] concerns the target Glycine receptor subunit alpha-1 (Homo sapiens) (UniProt P23415). Kind of data set: Inhibition of glycine receptor subunit alpha-1 (unknown origin) expressed in Xenopus laevis oocytes assessed as inhibition of glycine-induced current at 3 uM by two-electrode voltage clamp method; values are per cent of control. To be noted: Oocyte.
The target of data set [17] is Glutamate NMDA receptor; GRIN1/GRIN2B (Homo sapiens) (UniProt Q05586+Q13224). Description: Inhibition of GluN1/GluN2B receptor (unknown origin) expressed in Xenopus laevis oocytes assessed as inhibition of glutamate/glycine-induced current at 3 uM by two-electrode voltage clamp method; values are per cent of control. To be noted: Oocyte.
Data set [18] has as its system Plasma. Description: Metabolic stability in human plasma after 2 hrs. The class given is ADME, cell-free. The method in brief: as §2
Data set [19] addresses Glutamate receptor ionotropic, NMDA 2C (Rattus norvegicus, UniProt P35439+Q00961). Kind of data set: Negative allosteric modulation of recombinant rat GluN2C receptor expressed in Xenopus laevis oocytes by two-electrode voltage clamp method. The class given is cell-based, Oocyte. The method in brief:
as §1

Data set [20] deals with Ionotropic glutamate receptor kainate 2/5 (Homo sapiens) (UniProt Q16478+Q13002). Description: Inhibition of GluK2/GluK5 receptor (unknown origin) expressed in Xenopus laevis oocytes assessed as inhibition of AMPA-induced current at 3 uM by two-electrode voltage clamp method; values are per cent of control. To be noted: Oocyte.
Data set [21] deals with Glutamate NMDA receptor; GRIN1/GRIN2A (Homo sapiens) (UniProt Q05586+Q12879). Description: Inhibition of GluN1/GluN2A receptor (unknown origin) expressed in Xenopus laevis oocytes assessed as inhibition of glutamate/glycine-induced current at 3 uM by two-electrode voltage clamp method; values are per cent of control. The note with it: Oocyte.

Chain of Kappa-type opioid receptor (P41145 whole entry): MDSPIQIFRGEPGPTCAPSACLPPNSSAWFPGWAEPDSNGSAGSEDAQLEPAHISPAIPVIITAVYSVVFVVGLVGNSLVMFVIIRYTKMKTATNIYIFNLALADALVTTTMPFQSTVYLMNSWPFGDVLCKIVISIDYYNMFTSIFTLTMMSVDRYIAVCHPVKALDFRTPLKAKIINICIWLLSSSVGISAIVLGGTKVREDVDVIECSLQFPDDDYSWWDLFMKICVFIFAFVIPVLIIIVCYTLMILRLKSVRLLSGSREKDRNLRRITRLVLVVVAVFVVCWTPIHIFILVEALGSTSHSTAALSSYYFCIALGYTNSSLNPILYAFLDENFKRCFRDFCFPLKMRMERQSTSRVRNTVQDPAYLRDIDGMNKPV
Chain of Glutamate receptor 3 (Homo sapiens) (P42263 whole entry): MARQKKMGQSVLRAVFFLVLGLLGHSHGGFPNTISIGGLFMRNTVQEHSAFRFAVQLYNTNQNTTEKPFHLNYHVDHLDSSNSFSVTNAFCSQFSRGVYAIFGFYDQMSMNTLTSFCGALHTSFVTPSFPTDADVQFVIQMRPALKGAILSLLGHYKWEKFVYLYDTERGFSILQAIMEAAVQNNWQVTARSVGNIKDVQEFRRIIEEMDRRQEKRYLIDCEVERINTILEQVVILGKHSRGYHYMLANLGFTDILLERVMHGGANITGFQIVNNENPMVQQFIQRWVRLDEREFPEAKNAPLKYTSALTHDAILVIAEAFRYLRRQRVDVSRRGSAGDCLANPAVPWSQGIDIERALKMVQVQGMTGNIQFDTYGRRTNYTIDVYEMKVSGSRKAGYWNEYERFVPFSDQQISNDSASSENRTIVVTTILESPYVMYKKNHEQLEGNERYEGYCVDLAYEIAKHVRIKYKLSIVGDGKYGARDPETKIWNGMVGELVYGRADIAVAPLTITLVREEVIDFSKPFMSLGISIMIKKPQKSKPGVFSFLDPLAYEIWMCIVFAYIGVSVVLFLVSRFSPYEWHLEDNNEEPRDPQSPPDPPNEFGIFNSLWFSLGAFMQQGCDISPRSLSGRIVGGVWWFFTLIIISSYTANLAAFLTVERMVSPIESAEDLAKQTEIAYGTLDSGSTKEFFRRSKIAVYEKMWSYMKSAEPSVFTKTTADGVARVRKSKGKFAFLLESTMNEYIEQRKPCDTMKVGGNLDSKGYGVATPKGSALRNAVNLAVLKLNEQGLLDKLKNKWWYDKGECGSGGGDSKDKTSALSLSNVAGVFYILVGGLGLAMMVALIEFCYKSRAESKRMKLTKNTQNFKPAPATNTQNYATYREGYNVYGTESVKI
Chain of Glutamate receptor ionotropic, NMDA 2C (Q00961 whole entry, one chain of several): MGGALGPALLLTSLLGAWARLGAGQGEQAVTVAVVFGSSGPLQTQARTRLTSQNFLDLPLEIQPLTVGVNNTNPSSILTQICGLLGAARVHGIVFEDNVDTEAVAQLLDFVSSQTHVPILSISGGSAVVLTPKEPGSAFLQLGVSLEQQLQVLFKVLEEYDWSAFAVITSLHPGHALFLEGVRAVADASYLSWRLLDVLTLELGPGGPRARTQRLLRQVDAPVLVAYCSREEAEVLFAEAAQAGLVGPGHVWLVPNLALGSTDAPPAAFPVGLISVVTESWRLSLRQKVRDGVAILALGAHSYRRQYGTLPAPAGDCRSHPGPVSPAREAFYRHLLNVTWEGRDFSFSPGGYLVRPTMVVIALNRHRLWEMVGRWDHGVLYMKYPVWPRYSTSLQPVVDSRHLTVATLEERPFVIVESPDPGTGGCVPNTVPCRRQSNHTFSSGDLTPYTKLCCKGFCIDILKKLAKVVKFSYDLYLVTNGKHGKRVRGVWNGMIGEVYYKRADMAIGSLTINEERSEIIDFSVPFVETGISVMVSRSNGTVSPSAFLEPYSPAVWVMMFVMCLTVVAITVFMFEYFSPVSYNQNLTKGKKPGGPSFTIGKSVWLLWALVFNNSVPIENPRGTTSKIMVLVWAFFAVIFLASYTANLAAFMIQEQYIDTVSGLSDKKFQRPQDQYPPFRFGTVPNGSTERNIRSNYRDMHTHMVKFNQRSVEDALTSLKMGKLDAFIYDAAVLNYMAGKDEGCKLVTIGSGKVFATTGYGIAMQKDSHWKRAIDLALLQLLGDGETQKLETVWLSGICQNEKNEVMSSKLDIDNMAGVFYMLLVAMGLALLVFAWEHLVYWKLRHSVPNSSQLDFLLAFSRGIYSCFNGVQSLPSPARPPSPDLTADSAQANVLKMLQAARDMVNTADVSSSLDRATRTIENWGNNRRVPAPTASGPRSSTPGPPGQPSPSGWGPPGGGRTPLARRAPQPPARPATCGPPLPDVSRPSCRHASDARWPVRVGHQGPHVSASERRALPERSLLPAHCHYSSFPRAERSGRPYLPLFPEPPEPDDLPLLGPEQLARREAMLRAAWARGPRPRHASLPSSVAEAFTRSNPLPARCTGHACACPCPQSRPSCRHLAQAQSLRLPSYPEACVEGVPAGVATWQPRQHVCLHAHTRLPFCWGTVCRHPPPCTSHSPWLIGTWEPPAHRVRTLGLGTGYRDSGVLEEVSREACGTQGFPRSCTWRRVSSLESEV
Chain of Glutamate receptor ionotropic, NMDA 2D (Q62645 whole entry, one chain of several): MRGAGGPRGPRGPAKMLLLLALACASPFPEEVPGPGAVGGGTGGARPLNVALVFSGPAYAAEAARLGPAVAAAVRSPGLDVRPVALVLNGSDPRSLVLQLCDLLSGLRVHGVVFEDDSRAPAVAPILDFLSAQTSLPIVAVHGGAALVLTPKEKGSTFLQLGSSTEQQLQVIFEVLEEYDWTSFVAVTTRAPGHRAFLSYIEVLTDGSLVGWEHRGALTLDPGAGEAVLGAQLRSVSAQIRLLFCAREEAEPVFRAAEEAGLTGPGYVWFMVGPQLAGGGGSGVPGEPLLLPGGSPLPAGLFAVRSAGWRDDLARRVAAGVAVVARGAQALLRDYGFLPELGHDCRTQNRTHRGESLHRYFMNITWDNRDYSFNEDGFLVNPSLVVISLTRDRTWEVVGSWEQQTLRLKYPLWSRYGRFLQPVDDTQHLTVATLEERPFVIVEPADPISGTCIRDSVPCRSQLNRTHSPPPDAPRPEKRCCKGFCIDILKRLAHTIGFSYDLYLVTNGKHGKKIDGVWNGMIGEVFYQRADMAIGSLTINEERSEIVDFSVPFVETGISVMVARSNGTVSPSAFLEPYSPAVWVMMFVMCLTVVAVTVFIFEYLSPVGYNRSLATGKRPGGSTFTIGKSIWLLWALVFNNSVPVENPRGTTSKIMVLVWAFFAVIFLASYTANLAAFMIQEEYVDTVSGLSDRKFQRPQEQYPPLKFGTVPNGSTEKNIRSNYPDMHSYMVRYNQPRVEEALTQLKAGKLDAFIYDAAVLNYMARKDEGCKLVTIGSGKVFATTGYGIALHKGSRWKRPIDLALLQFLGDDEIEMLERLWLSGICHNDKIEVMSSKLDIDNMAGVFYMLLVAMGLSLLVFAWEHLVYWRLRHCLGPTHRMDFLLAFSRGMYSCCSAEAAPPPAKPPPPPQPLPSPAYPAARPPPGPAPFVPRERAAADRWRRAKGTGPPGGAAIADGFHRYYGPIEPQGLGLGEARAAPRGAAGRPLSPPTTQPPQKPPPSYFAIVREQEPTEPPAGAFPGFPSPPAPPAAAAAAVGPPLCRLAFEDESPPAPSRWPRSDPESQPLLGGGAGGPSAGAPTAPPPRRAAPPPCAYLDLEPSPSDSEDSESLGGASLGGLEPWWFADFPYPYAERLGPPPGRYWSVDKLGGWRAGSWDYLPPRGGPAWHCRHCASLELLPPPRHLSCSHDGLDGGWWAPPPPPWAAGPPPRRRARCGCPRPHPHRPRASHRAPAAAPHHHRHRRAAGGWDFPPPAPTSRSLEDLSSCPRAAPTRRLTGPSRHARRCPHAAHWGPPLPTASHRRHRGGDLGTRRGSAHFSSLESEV
Chain of 5-hydroxytryptamine receptor 3A (Homo sapiens) (P46098 whole entry): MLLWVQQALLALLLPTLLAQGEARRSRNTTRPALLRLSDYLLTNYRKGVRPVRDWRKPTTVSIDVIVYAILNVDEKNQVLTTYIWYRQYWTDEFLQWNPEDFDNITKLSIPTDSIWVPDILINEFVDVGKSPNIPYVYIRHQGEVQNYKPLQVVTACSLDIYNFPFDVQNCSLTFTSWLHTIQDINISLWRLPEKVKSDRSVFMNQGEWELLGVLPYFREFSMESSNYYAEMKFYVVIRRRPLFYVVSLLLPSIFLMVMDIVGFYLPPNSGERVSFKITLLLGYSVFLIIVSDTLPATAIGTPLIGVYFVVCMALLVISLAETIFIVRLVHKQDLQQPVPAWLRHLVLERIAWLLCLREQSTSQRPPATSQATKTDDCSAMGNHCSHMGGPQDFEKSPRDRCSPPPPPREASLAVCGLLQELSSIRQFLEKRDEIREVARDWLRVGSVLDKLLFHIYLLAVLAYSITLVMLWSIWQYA
Chain of Gamma-aminobutyric acid receptor subunit rho-1 (Homo sapiens) (P24046 whole entry): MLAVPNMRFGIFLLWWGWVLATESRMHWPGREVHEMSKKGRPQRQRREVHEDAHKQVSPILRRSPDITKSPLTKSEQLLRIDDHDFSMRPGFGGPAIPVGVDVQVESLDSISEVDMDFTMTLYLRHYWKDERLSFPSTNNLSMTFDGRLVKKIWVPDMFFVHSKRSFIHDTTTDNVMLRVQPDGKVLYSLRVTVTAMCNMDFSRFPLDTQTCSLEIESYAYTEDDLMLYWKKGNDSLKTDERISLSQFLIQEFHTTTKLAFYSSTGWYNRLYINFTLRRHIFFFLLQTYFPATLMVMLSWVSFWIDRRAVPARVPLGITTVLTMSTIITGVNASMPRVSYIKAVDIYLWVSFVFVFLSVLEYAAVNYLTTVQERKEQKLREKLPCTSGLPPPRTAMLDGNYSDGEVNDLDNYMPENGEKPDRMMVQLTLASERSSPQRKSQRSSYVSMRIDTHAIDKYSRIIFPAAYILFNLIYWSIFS

`O=C(O)/C=C/C(=O)N1N=C(c2c(-c3ccc(Br)cc3)c3ccccc3[nH]c2=O)CC1c1ccc(Cl)cc1` (racemic): the IC50 was 12 µM in data set [1], 4.3 µM in [2], 0.19 µM in [4] and 0.2 µM in [19]. The residual activity is 26% in data set [3]; 97% in [5]; 97% in [6]; 100% in data set [7]; 82% in [8]; 64% in data set [9]. Also, the residual activity was 14% in data set [11]; 95% in data set [13]; 72% in data set [14]; 87% in data set [15]; 99% in data set [16]; 98% in [17]. The residual activity amounted to 95% in data set [20] and 89% in data set [21]. Further, the Stability result with Plasma [10] and with Plasma [18] was “Stable” each time. This compound displayed a Ki in [12] of more than 10 µM.
As for `O=C(O)CCC(=O)N1N=C(c2c(-c3ccc(Cl)cc3)c3ccccc3[nH]c2=O)CC1c1ccc(Cl)cc1` (racemic), the 50% inhibitory concentration (IC50) in [1] is 22 µM; in [2] it was 21 µM; in [4], 0.44 µM; in data set [19] it was 0.77 µM. Further, the residual activity was found to be 21% in data set [3]; 99% in data set [5]; 97% in data set [6]; 99% in data set [7]; 79% in [8]; 82% in data set [9]. Besides, the residual activity in data set [11] turned out to be 14%; in data set [13], 95%; in [14], 67%; in data set [15] it was 77%; in [16], 101%; in [17] it was 79%. For the same compound, the values for the residual activity in [20] and in [21] were 97% and 89%, respectively. Besides, the Stability result with Plasma [10] and in the data set with Plasma [18] was “Stable” in each case. Moreover, in data set [12], the Ki was more than 10 µM.
